Results pooled from the literature.
Protocols differ between the studies behind these lines.
Target: Mitogen-activated protein kinase 10 (MAPK10, Homo sapiens, UniProt P53779)

SMILES | assay | conditions | measurement | value
CO[C@@H]1[C@H](N(C)C(=O)c2ccccc2)C[C@H]2O[C@]1(C)n1c3ccccc3c3c4c(c5c6ccccc6n2c5c31)C(=O)NC4 | enzyme activity, inhibitor | 1 µM | inhibition | 33%
C[C@H]1CC[C@H](n2c3cnccc3c3cnc(Nc4ccc5c(n4)CCN(C(=O)CO)C5)nc32)CC1 | cell-free assay | 1 µM | remaining signal | 2.6%
N#Cc1ccc(NC(=O)Nc2ccccc2)cc1 | cell-free assay, competition with immobilised ligand | 25 µM | remaining binding | 65%
C#Cc1cnc(Nc2ccnc(CO)c2)nc1Nc1ccccc1S(C)(=O)=NC#N (stereo not shown) | cell-free assay | 1 µM | remaining signal | 91%
C=CC(=O)N1CCC([C@@H]2CCNc3c(C(N)=O)c(-c4ccc(Oc5ccccc5)cc4)nn32)CC1 | enzyme activity, inhibitor | 1 µM | inhibition | 25%
COc1ccc2oc(-c3ccc4nc(N)oc4c3)c/c(=N\c3ccccc3NC(=O)CCN)c2c1 | binding | 1 µM | remaining binding | 113%
CCCCC(=O)Nc1ccc(-c2ccc3ncn(CCC)c(=O)c3c2)cn1 | binding, competition with immobilised ligand | 0.5 µM | remaining binding | 80%
CN1CCN(C(=O)c2ccc(NC(=O)Nc3ccc(N(C)c4ccnc(Nc5ccc(CS(C)(=O)=O)cc5)n4)cc3)cc2)CC1 | binding | 1 µM | remaining binding | 8.6%
C1=C/COCc2cc(ccc2OCCN2CCCC2)Nc2nccc(n2)-c2cccc(c2)COC/1 | cell-free assay | 0.1 µM | remaining signal | 33%
C#Cc1cc(-c2cc(Nc3nc(N[C@@H](C)c4ccc(F)cn4)ncc3Cl)n[nH]2)ccc1C=O | enzyme activity, inhibitor | 0.2 µM | inhibition | 6.29%
